Source: ChEMBL document CHEMBL3797022, “New applications for known drugs: Human glycogen synthase kinase 3 inhibitors as modulators of Aspergillus fumigatus growth” (Eur J Med Chem, 2016)
The source made the active and inactive calls. No cut-off for these calls is given here.

What was measured:
Aspergillus nidulans [1] = assay: Anifungal activity against Aspergillus nidulans MAD4100 deficient in crzA assessed as growth inhibition after 72 hrs by Neubauer chamber analysis; format: functional, organism-based
Summary of the method: (§1)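 A. nidulans prototroph strains (wild type MAD4096; crzAΔ MAD4100) were point-inoculated with 10^3 conidia, counted by Neubauer chamber, onto 1 ml AMM. The medium contained inhibitor from a 50 mM DMSO stock added to the melted agar, with a matching DMSO control. Colonial growth was evaluated photographically after 72 h at 37°C.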

Aspergillus nidulans [2] = assay: Anifungal activity against Aspergillus nidulans MAD4096 assessed as growth inhibition at 50 uM after 72 hrs by Neubauer chamber analysis; format: functional, organism-based; summary of the method: as §1
Aspergillus nidulans [3] = assay: Anifungal activity against Aspergillus nidulans MAD4097 deficient in sltA assessed as reduction in colonial diameter at 10 uM after 72 hrs by Neubauer chamber analysis; format: functional; settings: MAD4097, 72 h
Summary of the method: (§2)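 A. nidulans sltA-deleted prototroph MAD4097, alongside wild-type MAD4096 and crzA-null MAD4100, tested on solid minimal medium (AMM) containing increasing inhibitor concentrations, added from DMSO stock (stock 50 mM); equal DMSO in control medium. 10^3 spores (Neubauer chamber count) centrally inoculated per well; 37°C for 72 h, colonies then photographed and colonial growth evaluated.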

Aspergillus fumigatus [4] = assay: Anifungal activity against Aspergillus fumigatus CM237 assessed as growth inhibition at 50 uM after 48 to 72 hrs by Neubauer chamber analysis; format: functional, organism-based
Summary of the method: (§3)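 A. fumigatus wild-type prototroph conidia were used, 10^3 spores counted by Neubauer chamber and inoculated centrally onto 1 ml AMM. Inhibitors were dissolved in DMSO from 50 mM stocks and added to melted medium, with a DMSO-only control. Colonial growth was scored at 37°C after 48 and 72 h.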

Aspergillus fumigatus [5] = assay: Anifungal activity against Aspergillus fumigatus AF293 assessed as growth inhibition at 50 uM after 48 to 72 hrs by Neubauer chamber analysis; format: functional; summary of the method: as §3
Aspergillus fumigatus [6] = assay: Anifungal activity against Aspergillus fumigatus CBS144 assessed as growth inhibition at 50 uM after 48 to 72 hrs by Neubauer chamber analysis; format: functional, organism-based; summary of the method: as §3
Aspergillus nidulans [7] = assay: Anifungal activity against Aspergillus nidulans MAD4096 assessed as growth inhibition after 72 hrs by Neubauer chamber analysis; format: functional, organism-based; summary of the method: as §1
[8] = molecular target: Glycogen synthase kinase-3 beta (Homo sapiens, UniProt P49841); assay: Inhibition of human recombinant GSK3beta expressed in Escherichia coli using GS-1 as substrate incubated for 20 mins by gamma[32P]ATP-based scintillation counting analysis
Sequence of Glycogen synthase kinase-3 beta (P49841 whole entry): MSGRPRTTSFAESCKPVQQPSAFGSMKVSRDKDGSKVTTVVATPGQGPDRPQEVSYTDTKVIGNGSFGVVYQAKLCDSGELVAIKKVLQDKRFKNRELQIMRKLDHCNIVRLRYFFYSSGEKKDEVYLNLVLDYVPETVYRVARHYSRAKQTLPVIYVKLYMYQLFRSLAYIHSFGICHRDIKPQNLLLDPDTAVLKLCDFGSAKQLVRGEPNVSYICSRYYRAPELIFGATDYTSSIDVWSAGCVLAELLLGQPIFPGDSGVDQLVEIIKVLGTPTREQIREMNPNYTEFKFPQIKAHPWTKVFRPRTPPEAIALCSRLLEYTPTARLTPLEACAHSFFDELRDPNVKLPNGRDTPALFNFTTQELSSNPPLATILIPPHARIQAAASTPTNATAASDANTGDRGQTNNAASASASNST

Aspergillus nidulans [9] = assay: Anifungal activity against Aspergillus nidulans MAD4097 deficient in sltA assessed as reduction in colonial diameter at 50 uM after 72 hrs by Neubauer chamber analysis; format: functional, organism-based; summary of the method: as §2
Aspergillus fumigatus [10] = assay: Anifungal activity against Aspergillus fumigatus CM237 assessed as growth inhibition at 100 uM after 48 to 72 hrs by Neubauer chamber analysis; format: functional, organism-based; summary of the method: as §3
Aspergillus fumigatus [11] = assay: Anifungal activity against Aspergillus fumigatus AF293 assessed as growth inhibition at 100 uM after 48 to 72 hrs by Neubauer chamber analysis; format: functional; summary of the method: as §3
Aspergillus fumigatus [12] = assay: Anifungal activity against Aspergillus fumigatus CBS144 assessed as growth inhibition at 100 uM after 48 to 72 hrs by Neubauer chamber analysis; format: functional, organism-based; summary of the method: as §3
Aspergillus nidulans [13] = assay: Anifungal activity against Aspergillus nidulans MAD4097 deficient in sltA assessed as growth inhibition after 72 hrs by Neubauer chamber analysis; format: functional, organism-based; summary of the method: as §2
Aspergillus fumigatus [14] = assay: Anifungal activity against Aspergillus fumigatus CBS144 assessed as growth inhibition at 5 uM after 48 to 72 hrs by Neubauer chamber analysis; format: functional, organism-based
Summary of the method: (§4)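 Wild-type prototroph A. fumigatus strains (CM237, AF293, CBS144) grown on solid minimal medium (AMM) with inhibitor added from DMSO stock (stock 50 mM); DMSO-only medium as control. 10^3 spores (counted by Neubauer chamber) centrally point-inoculated per well; incubated at 37°C, colonial growth scored after 48 and 72 h.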

Aspergillus fumigatus [15] = assay: Anifungal activity against Aspergillus fumigatus CM237 assessed as growth inhibition at 5 uM after 72 hrs by Neubauer chamber analysis; format: functional, organism-based; summary of the method: as §4
Aspergillus fumigatus [16] = assay: Anifungal activity against Aspergillus fumigatus AF293 assessed as growth inhibition at 5 uM after 72 hrs by Neubauer chamber analysis; format: functional; summary of the method: as §4
Aspergillus fumigatus [17] = assay: Anifungal activity against Aspergillus fumigatus CM237 assessed as growth inhibition at 5 uM after 48 hrs by Neubauer chamber analysis; format: functional, organism-based; summary of the method: as §4
Aspergillus fumigatus [18] = assay: Anifungal activity against Aspergillus fumigatus AF293 assessed as growth inhibition at 5 uM after 48 hrs by Neubauer chamber analysis; format: functional; summary of the method: as §4

For Cn1sc(=O)n(Cc2ccccc2)c1=O, which “growth inhibition (GI)” value (Aspergillus nidulans [1]) is on record?
The value was “inactive”.

What about the “growth inhibition (GI)” value (Aspergillus nidulans [2]) of the same compound?
Its value is “Active”.

And the inhibition at 10 µM (Aspergillus nidulans [3])?
The inhibition at 10 µM was 50%.

And the “growth inhibition (GI)” value (Aspergillus fumigatus [4])?
The value was “Active”.

And the “growth inhibition (GI)” value (Aspergillus fumigatus [5])?
Its value is “Active”.

What about the “growth inhibition (GI)” value (Aspergillus fumigatus [6]) of the same compound?
Its value is “Active”.

Which “growth inhibition (GI)” value (Aspergillus nidulans [7]) does the source give for CCCCCCCCCCCC(=O)NNC(=O)c1c(O)c2ccccc2n(CC)c1=O here?
The value was “inactive”.

What about the IC50 [8] of the same compound?
The IC50 was 2800 nM.

And the “growth inhibition (GI)” value (Aspergillus nidulans [1])?
Its value is “inactive”.

With COc1ccc(CNC(=O)Nc2nc(C)c(C(C)=O)s2)cc1 as the compound, how does the “growth inhibition (GI)” value (Aspergillus nidulans [7]) read?
Its value is “inactive”.

What about the IC50 [8] of the same compound?
Its IC50 is 600 nM.

What about the “growth inhibition (GI)” value (Aspergillus nidulans [1]) of the same compound?
Its value is “inactive”.

What does the source list for O=c1sn(-c2cccc3ccccc23)c(=O)n1Cc1ccccc1?
growth inhibition (GI) (Aspergillus nidulans [7]): inactive; growth inhibition (GI) (Aspergillus nidulans [1]): inactive; inhibition (Aspergillus nidulans [9]): Active; growth inhibition (GI) (Aspergillus fumigatus [10]): inactive; growth inhibition (GI) (Aspergillus fumigatus [11]): inactive; growth inhibition (GI) (Aspergillus fumigatus [12]): inactive

O=C(CCl)c1scc(Br)c1Br was tested. Which “growth inhibition (GI)” value (Aspergillus nidulans [13]) did it give?
The value was “Active”.

And the “growth inhibition (GI)” value (Aspergillus nidulans [1])?
The value was “inactive”.

What about the “growth inhibition (GI)” value (Aspergillus fumigatus [14]) of the same compound?
The value was “Active”.

What about the “growth inhibition (GI)” value (Aspergillus fumigatus [15]) of the same compound?
Its value is “inactive”.

And the “growth inhibition (GI)” value (Aspergillus fumigatus [16])?
Its value is “inactive”.

And the “growth inhibition (GI)” value (Aspergillus fumigatus [17])?
Its value is “Active”.

What about the “growth inhibition (GI)” value (Aspergillus fumigatus [18]) of the same compound?
The value was “Active”.
